Series [1] relates to Col-0 plants rosette leaves. Kind of series: Water loss. The series is classed as in vivo, Arabidopsis thaliana. The conditions noted are these: one-month-old Col-0 plants, 50 μM spray, compared with DMSO. In a few lines:
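Well-watered 4-week-old Col-0 plants on soil (8-h light/16-h dark) were sprayed with 50 µM test compound plus 0.02% Tween-20; DMSO control. Plants were returned to the chamber for 3 h. Equal-sized rosette leaves were then detached and weighed in air every 5 min for the first hour and every 10 min for the second. Loss is expressed as % of initial fresh weight; n = 4, standard error.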

For series [2], the system named is Arabidopsis seeds (Col-0 and pyr1;pyl1;pyl4). Kind of series: Seed germination assay. The conditions noted are these: 1 μM. Format: in vivo, Arabidopsis thaliana. In a few lines:
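Col-0 and pyr1;pyl1;pyl4 seeds were stratified 4 days, then sown on half-strength MS (1% sucrose) containing 1 µM test compound or (+)-ABA; DMSO control. Plates were kept at 22 °C under long day, 15 seeds per plate and 4 plates per chemical. Germination was defined as expanded green cotyledons and counted 4 days after triple-mutant germination; mean ± SD.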

A short description of series [3]: Stability measurement under UV light. The conditions noted are these: water exposed to UV light (8 W). The series is classed as physicochemical. In a few lines: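 Test compound and ABA, each 100 µM in pure water, were exposed in aliquots to an 8 W UV lamp in a safety hood. Aliquots were withdrawn at set time points for LC-MS. Amounts were quantified from peak areas, and half-life was calculated from peak disappearance.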

Series [4] concerns HAB1 PP2C with PYR/PYL receptors. Kind of series: HAB1 phosphatase activity assay. The series is classed as biochemical, Arabidopsis thaliana. The conditions noted are these: 10 μM; PYR1 and PYL1-10.
In series [5] the test system is Arabidopsis seedlings transcriptome. Nature of the series: RNA-seq transcriptome profiling of seedlings. Format: in vivo, Arabidopsis thaliana. As to conditions: 50 μM, FDR < 0.05. In a few lines: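 Ten-day-old Col-0 seedlings on half-strength MS were exposed for 6 h to 50 µM test compound or (+)-ABA, or 0.05% DMSO. Duplicate biological replicates were sequenced on Illumina HiSeq2000 (10 M reads/sample, mean length >49 bp). Fold-change versus DMSO was log2-transformed; Spearman correlations were computed between samples. Differential genes were called by SAM analysis.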

Series [6] concerns reconstructed ABA signaling pathway (PYR1+HAB1+SnRK2.6+ABF2), RD29b-luciferase reporter. Nature of the series: Protoplast transactivation assay. The series is classed as cell-based, Arabidopsis thaliana. As to conditions: snrk2.2/2.3/2.6 protoplasts transfected with PYR1, HAB1, SnRK2.6, ABF2; 5 μM AM1. The method in brief:
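Protoplasts came from 4-week-old pRD29b-LUC plants (snrk2.2/2.3/2.6 background) grown on soil pellets under 8-h light/16-h dark. They were transfected with PYR1, HAB1, SnRK2.6 and ABF2, or the same set without PYR1. Cells were treated with 5 µM test compound; DMSO control. RD29b-driven luciferase was measured.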

The subject of series [7] is ABA-induced stress-related genes. Kind of series: Quantitative RT-PCR of ABA-induced genes in seedlings. Format: in vivo, Arabidopsis thaliana. As to conditions: 50 μM, 6 h.

The record followed here is PMC3731570 (Cell Research, 2013).

As to `CC1=CC(=O)CC(C)(C)[C@@]1(O)/C=C/C(C)=C\C(=O)O` [ABA, Abscisic acid], the “water loss of rosette leaves” value in series [1] is on record as “decreased”. In addition, the “inhibition of seed germination” value in series [2] (pyr1/pyl1/pyl4 triple mutant) is “completely abolished”; in series [2] (wild-type Col-0 seeds) it was “inhibit germination”. For the same molecule, the half-life (in general, the time in which the quantity being followed falls by half) at 100 μM in series [3] stood at 24 min. The “receptor-mediated inhibition of HAB1 PP2C activity” value in series [4] is “inhibited by all receptor subtypes tested”. In series [5], the “number of genes induced (up- or down-regulated) vs DMSO” value is recorded as 4 529 genes. The “activation of RD29b-luciferase reporter” value in series [6] is “efficiently activate”. Also, the “activation of six ABA-inducible genes” value in series [7] (pyr1/pyl1/pyl4 triple mutant plants) is “much reduced, but remained inducible”; in series [7] (wild-type plants) it was “dramatically activated”.
